Results from article PMC9279713 (Acta Pharmaceutica Sinica. B, 2021).

Experiments:
[1] = test system: CT26, HCT116 and SW620 cells; assay: Western blotting of HIF-1α, PD-L1, HMGA1, p-Erk and p-Akt expression; assay type: cell-based
Method in brief: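 Cells were exposed to a range of test compound concentrations and then lysed in RIPA buffer containing 1% protease and 2% phosphatase inhibitors. Total lysate (20 μg protein per lane) was run on SDS-PAGE and transferred to PVDF. Membranes were blocked in 5% milk/TBST, incubated with primary antibodies overnight at 4 °C, then with an HRP-labelled secondary antibody for 2 h at room temperature.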

HCT116 and CT26 cells = assay: Immunogenic cell death: immunofluorescence of CRT and HMGB1; assay type: cell-based; details: 100 nmol/L

Substance: deoxybouvardin [RA-V]
- HMGA1 expression ([1]; CT26, HCT116 and SW620 cells): inhibited significantly
- p-Akt and p-Erk expression ([1]; CT26, HCT116 and SW620 cells): decreased
- PD-L1 expression ([1]; CT26 cells, different concentrations): down-regulated PD-L1 expression remarkably
- ICD effect: pre-apoptotic CRT exposure to membrane surface (HCT116 and CT26 cells): failed to elicit significant pre-apoptotic CRT exposure
